Converted amounts (≈) assume the structure as drawn.
Columns and labels:
Assay type in all cases: functional
[1] = test system: Rattus norvegicus; assay: Antiinflammatory effect on carrageenan-induced paw oedema Sprague-Dawley rat assessed as reduction of paw oedema at 40 mg/kg, ip; parameters: scale not given: the % may be the effect or the level left; conditions: route intraperitoneal
Outline: (§1)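 Rats in groups of five, acclimatised two days, given compound (20, 40, 60 mg/kg) or indomethacin (10 mg/kg) i.p. as suspension in 1 ml 0.5% aqueous carboxymethyl cellulose 1 h before 0.1 ml 1% carrageenin in saline into right hind plantar tissue; left paw got saline. Paw volume by water plethysmometer at 4 h; % protection vs vehicle control; mean ± S.E.M., Student's t test.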

[2] = test system: Escherichia coli; assay: Antimicrobial activity against Escherichia coli IFO 3301 at 200 ug/disc after 24 hrs; conditions: IFO 3301, 24 h, read-out: IZ
[3] = test system: Bacillus subtilis; assay: Antimicrobial activity against Bacillus subtilis IFO 3007 at 200 ug/disc after 24 hrs; conditions: IFO 3007, 24 h, read-out: IZ
[4] = test system: Candida albicans; assay: Antimicrobial activity against Candida albicans IFO 0583 at 200 ug/disc after 48 hrs; conditions: IFO 0583, 48 h, read-out: IZ
[5] = test system: Rattus norvegicus; assay: Antiinflammatory effect on carrageenan-induced paw oedema Sprague-Dawley rat assessed as reduction of paw oedema at 60 mg/kg, ip; parameters: scale not given: the % may be the effect or the level left; conditions: route intraperitoneal; outline: as §1
[6] = test system: Rattus norvegicus; assay: Antiinflammatory effect on carrageenan-induced paw oedema Sprague-Dawley rat assessed as reduction of paw oedema at 20 mg/kg, ip; parameters: scale not given: the % may be the effect or the level left; conditions: route intraperitoneal; outline: as §1
[7] = test system: Pseudomonas aeruginosa; assay: Antimicrobial activity against Pseudomonas aeruginosa IFO 3448 at 200 ug/disc; conditions: read-out: IZ
[8] = test system: Staphylococcus aureus; assay: Antimicrobial activity against Staphylococcus aureus IFO 3060 at 200 ug/disc after 24 hrs; conditions: IFO 3060, 24 h, read-out: IZ
[9] = test system: Bacillus subtilis; assay: Antimicrobial activity against Bacillus subtilis IFO 3007 after 24 hrs; conditions: IFO 3007, 24 h
[10] = test system: Candida albicans; assay: Antimicrobial activity against Candida albicans IFO 0583 after 48 hrs; conditions: IFO 0583, 48 h
[11] = test system: Staphylococcus aureus; assay: Antimicrobial activity against Staphylococcus aureus IFO 3060 after 24 hrs; conditions: IFO 3060, 24 h

Row | MIC [9] | MIC [10] | MIC [11] | Compound | Activity [1] | zone of inhibition at 200 µg/disc [2] | zone of inhibition at 200 µg/disc [3] | zone of inhibition at 200 µg/disc [4] | Activity [5] | Activity [6] | zone of inhibition at 200 µg/disc [7] | zone of inhibition at 200 µg/disc [8]
1 |  |  |  | O=[N+]([O-])c1cc(-c2nnc(C34CC5CC(CC(C5)C3)C4)o2)cc([N+](=O)[O-])c1 | 5.22% | < 10 mm | < 10 mm | < 10 mm | 3.66% | 4.16% | < 10 mm | < 10 mm
2 |  |  |  | O=[N+]([O-])c1ccc(-c2nnc(C34CC5CC(CC(C5)C3)C4)o2)c(Cl)c1 | 21.65% | 10 mm | 14 mm | < 10 mm | 19.34% | 19.69% | 10 mm | < 10 mm
3 | 2 mg/L (≈ 6.98 µM) | 2 mg/L (≈ 6.98 µM) |  | c1csc(-c2nnc(C34CC5CC(CC(C5)C3)C4)o2)c1 | 49.77% | 11 mm | 18 mm | 16 mm | 63.72% | 35.95% | 12 mm | 14 mm
4 |  |  |  | c1ccc(-c2nnc(NC34CC5CC(CC(C5)C3)C4)s2)cc1 | 34.05% | 12 mm | < 10 mm | < 10 mm | 33.53% | 19.69% | < 10 mm | < 10 mm
5 |  |  | 2 mg/L (≈ 5.78 µM) | Clc1ccc(-c2nnc(NC34CC5CC(CC(C5)C3)C4)s2)cc1 | 37.02% | 12 mm | 16 mm | < 10 mm | 37.11% | 21.63% | < 10 mm | 18 mm
6 |  |  |  | Brc1ccc(-c2nnc(NC34CC5CC(CC(C5)C3)C4)s2)cc1 | 13.38% | < 10 mm | < 10 mm | < 10 mm | 14.16% | 12.51% | < 10 mm | < 10 mm
7 |  |  |  | c1csc(-c2nnc(NC34CC5CC(CC(C5)C3)C4)s2)c1 | 28.62% | < 10 mm | 10 mm | < 10 mm | 37.52% | 15.43% | < 10 mm | < 10 mm
8 |  |  |  | Fc1ccc(-c2nnc(C34CC5CC(CC(C5)C3)C4)o2)cc1 | 29.15% | < 10 mm | 12 mm | < 10 mm | 38.62% | 11.72% | < 10 mm | < 10 mm
9 |  |  |  | Clc1ccc(-c2nnc(C34CC5CC(CC(C5)C3)C4)o2)cc1 | 44.66% | 10 mm | 13 mm | < 10 mm | 50.71% | 34.5% | < 10 mm | < 10 mm
10 |  |  |  | O=C(NNC(=S)NC12CC3CC(CC(C3)C1)C2)c1ccc(F)cc1 |  | < 10 mm | 13 mm | < 10 mm |  |  | < 10 mm | < 10 mm
